In one data set the test system is glioma tumor. Conditions: mice; cited from earlier work.
The next data set has as its system prostate carcinoma cells. Conditions: in vitro; cited from earlier work.
For data set [1], the system named is subcutaneous human tumor xenografts. Conditions: oral administration; lung, prostate, pancreatic, glioma, colon, breast; cited from earlier work.
In data set [2] the test system is lung carcinoma xenografts. Conditions: cited from earlier work.
Data set [3] has as its system TNFα-stimulated IL-6 production in 4T1 cells. Briefly: IL-6 ELISA of TNFα-stimulated 4T1 cells. Conditions: 0.25 to 1.0 µM, TNFα 10 ng/ml, 24 h. The data set is classed as cell-based, murine.
The subject of data set [4] is carcinoma cells in three-dimensional culture. To be noted: 0.1 µM; cited from earlier work.
The test system of the next data set is pY118 paxillin. Briefly: Immunoblotting of pY118 paxillin in orthotopic 4T1 tumors. Conditions: 0.5 mg/ml ad libitum. Format: in vivo, Balb/c mice.
The subject of data set [5] is p130Cas Tyr-410 phosphorylation (pY410Cas). Briefly: Immunoblotting of tumor p130Cas Tyr-410 phosphorylation in 4T1 tumors. Format: in vivo, Balb/c mice. In general terms: In western blotting, separated proteins are transferred to a membrane and probed.
In data set [6] the test system is 4T1 tumor blood vessels (CD31). Briefly: Anti-CD31 staining of 4T1 orthotopic tumors. Format: in vivo, Balb/c mice. To be noted: 150 mg/kg p.o. b.i.d.
For data set [7], the target named is FAK pY397 phosphorylation (Homo sapiens, UniProt Q05397). Kind of data set: Immunoblotting of FAK pY397 in MDA-MB-231 tumors. To be noted: 0.5 mg/ml ad libitum. The data set is classed as in vivo. In short, it runs like this:
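From day 12 (palpable tumors), mice drank 5% sucrose or 0.5 mg/ml compound in 5% sucrose ad libitum. Tumor growth was followed to Day 70; final tumors were weighed and lysed for immunoblot of the FAK pY397 to total FAK ratio (n=11 control, 13 treated).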

The next data set has as its system 4T1 lung metastases. Kind of data set: Spontaneous 4T1 breast to lung metastasis. Format: in vivo, Balb/c mice. To be noted: 150 mg/kg p.o. b.i.d. for 15 days.
A further data set in a line: Water solubility. The data set is classed as physicochemical.
Data set [8] relates to adherent cell proliferation. Conditions: 1.0 µM; cited from earlier work.
A further data set concerns cell motility. Conditions: 0.1 to 1.0 µM; cited from earlier work.
Data set [9] has as its system 4T1 orthotopic breast carcinoma tumors. Briefly: Orthotopic 4T1 breast carcinoma tumor growth. The data set is classed as in vivo, Balb/c mice.
A short description of data set [10]: PND-1186 levels in tumor samples by HPLC and mass spectroscopy. The data set is classed as in vivo, Balb/c mice. To be noted: for maximal PND-1186 in tumors / time to maximal PND-1186 in tumors: subcutaneous 4T1 tumors.
Data set [11] is described as follows: Body weight and toxicity in mouse studies. Format: in vivo.
In a further data set the test system is Src activity. To be noted: adherent or suspended 4T1 cells; cited from earlier work.
In data set [12] the target is FAK Tyr-397 phosphorylation (pY397 FAK) (Mus musculus, UniProt P34152). Kind of data set: Immunoblotting of tumor FAK Tyr-397 phosphorylation in 4T1 tumors. The data set is classed as in vivo, Balb/c mice.
Data set [13] has as its system MDA-MB-231 cells in lungs. Kind of data set: Experimental metastasis assay. Format: in vivo, nude mice. To be noted: 150 mg/kg p.o. pre-administered, 1 and 6 h after cell injection.
Data set [14] has as its system suspended MDA-MB-231 cells. Kind of data set: Apoptosis assay. To be noted: concentrations up to 10 µM, within 6 h. The data set is classed as cell-based, human. The gist of the method: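 Suspended MDA-MB-231 cells exposed to test compound or DMSO for 1 h or 6 h, then stained with FITC-annexin V for 30 min and analysed by flow cytometry within 1 h. Quadrant gates were set from autofluorescence (negative) and staurosporine 1 µM (positive) controls. Apoptosis is the percent of annexin V-positive cells.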

Data set [15] relates to MDA-MB-231 orthotopic tumors. Briefly: Orthotopic MDA-MB-231 tumor growth. Format: in vivo, SCID mice. To be noted: 0.5 mg/ml ad libitum, Day 27 (15 days of administration).
The subject of data set [16] is tumor-associated splenomegaly. Kind of data set: Spleen weight in 4T1 tumor-bearing mice. Format: in vivo, Balb/c mice.
Another data set is described as follows: Pharmacokinetic. Format: in vivo, Balb/c mice. Conditions: plasma; for Cmax: mice.
Setting [17] is: 0.5 mg/ml ad libitum, orthotopic 4T1 tumors.

We go through four compounds from publication PMC2933309 (Cancer biology & therapy, 2010).

A word on the solubility: it is the concentration that dissolves in the medium under given conditions. A low value points to little dissolved substance. The term Cmax denotes the maximum level reached in the sampled fluid or tissue. In general, bioavailability refers to the share of a dose that reaches the circulation, judged against a reference dose that is usually intravenous.

Entries after “also recorded” stand apart in the source; their conditions may differ.

FAK Tyr-397 phosphorylation (pY397 FAK), sequence (P34152 whole entry): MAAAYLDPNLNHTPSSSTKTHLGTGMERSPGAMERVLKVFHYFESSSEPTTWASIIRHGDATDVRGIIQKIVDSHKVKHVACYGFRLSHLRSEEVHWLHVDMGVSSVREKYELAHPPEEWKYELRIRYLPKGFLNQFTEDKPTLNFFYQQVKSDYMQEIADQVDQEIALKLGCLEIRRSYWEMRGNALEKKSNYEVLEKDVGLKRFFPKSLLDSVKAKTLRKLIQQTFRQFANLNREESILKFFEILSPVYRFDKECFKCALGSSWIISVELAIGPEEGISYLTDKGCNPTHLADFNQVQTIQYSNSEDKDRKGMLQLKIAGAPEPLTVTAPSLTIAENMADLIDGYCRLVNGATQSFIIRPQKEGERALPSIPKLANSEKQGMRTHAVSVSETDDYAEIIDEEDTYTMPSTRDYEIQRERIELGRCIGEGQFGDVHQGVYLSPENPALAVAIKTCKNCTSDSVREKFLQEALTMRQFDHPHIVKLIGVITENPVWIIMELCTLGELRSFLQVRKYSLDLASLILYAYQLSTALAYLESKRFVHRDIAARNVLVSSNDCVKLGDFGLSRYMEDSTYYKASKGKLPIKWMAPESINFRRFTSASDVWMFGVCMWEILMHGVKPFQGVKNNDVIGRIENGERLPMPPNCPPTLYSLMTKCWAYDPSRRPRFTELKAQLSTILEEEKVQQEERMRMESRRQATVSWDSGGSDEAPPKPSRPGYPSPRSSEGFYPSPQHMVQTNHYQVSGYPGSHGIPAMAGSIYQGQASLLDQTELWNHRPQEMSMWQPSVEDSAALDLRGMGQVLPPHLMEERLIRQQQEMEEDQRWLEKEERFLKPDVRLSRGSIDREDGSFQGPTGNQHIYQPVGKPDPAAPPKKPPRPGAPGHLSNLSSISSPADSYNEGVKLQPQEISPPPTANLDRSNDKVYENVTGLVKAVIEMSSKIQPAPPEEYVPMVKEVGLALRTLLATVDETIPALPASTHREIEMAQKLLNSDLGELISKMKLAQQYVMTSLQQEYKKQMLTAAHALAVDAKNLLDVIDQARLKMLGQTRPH
FAK pY397 phosphorylation, sequence (Q05397 whole entry): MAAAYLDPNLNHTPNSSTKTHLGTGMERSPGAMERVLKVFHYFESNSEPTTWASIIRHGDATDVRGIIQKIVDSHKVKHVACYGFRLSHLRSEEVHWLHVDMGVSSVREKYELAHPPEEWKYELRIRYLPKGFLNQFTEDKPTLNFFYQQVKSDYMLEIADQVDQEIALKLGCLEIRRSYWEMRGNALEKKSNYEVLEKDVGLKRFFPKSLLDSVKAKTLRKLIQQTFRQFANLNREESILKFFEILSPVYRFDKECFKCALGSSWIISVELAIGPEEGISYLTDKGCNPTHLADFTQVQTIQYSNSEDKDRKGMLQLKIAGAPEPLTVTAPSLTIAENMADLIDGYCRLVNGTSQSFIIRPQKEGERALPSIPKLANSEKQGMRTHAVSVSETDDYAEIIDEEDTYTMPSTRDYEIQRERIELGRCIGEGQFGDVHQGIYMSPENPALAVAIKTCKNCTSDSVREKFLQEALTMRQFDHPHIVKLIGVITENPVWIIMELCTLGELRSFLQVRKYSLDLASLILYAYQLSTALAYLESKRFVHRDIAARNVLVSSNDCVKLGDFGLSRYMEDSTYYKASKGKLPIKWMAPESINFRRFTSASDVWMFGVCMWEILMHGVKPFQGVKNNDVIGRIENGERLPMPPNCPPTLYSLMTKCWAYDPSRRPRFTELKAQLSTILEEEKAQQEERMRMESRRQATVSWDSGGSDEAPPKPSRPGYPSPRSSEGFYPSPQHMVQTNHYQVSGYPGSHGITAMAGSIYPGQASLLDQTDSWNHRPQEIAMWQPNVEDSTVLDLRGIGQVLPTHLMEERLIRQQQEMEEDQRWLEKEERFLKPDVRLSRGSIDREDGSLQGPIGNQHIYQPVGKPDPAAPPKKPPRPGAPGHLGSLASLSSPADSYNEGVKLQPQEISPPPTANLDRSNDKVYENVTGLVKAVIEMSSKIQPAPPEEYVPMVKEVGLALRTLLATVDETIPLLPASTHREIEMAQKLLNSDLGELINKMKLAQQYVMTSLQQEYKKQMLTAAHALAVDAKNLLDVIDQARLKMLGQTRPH

Regarding `CNC(=O)c1ccccc1Nc1nc(Nc2ccc(N3CCOCC3)cc2OC)ncc1Cl` [TAE-226], in the data set on glioma tumor, the glioma tumor growth result is reported as “can prevent glioma tumor growth in mice”.

For the compound `CS(=O)(=O)c1cccc(CNc2nc(Nc3ccc4c(c3)CCC(=O)N4)ncc2C(F)(F)F)c1` [PF-573,228], the “prostate carcinoma cell motility” value in the data set on prostate carcinoma cells is on record as “prevented prostate carcinoma cell motility in vitro”.

In the case of `CN(c1ncccc1CNc1nc(Nc2ccc3c(c2)CC(=O)N3)ncc1C(F)(F)F)S(C)(=O)=O` [PF-562,271], the “growth of subcutaneous human tumor xenografts” value in [1] is listed as “reduces the growth”. The tumor microvessel density entry in [2] is on record as “reduced tumor microvessel density”.

`CNC(=O)c1ccccc1Nc1cc(Nc2ccc(N3CCOCC3)cc2OC)ncc1C(F)(F)F` [PND-1186]: the IL-6 release entry in [3] is “inhibited IL-6 release in a dose-dependent manner”. Moreover, in data set [4], the “carcinoma cell apoptosis under three-dimensional culture conditions” value is “selectively promotes carcinoma cell apoptosis”. For the same compound, the “pY118 paxillin phosphorylation in tumors” value in the data set with pY118 paxillin is given as “inhibited”. For the same compound, the “p130Cas pY410 phosphorylation in primary 4T1 tumors” value in data set [5] (setting [17]) is recorded as “sufficient to inhibit”. In addition, the “p130Cas Tyr-410 phosphorylation (pY410Cas) in tumors” value in data set [5] (100 mg/kg single i.p., subcutaneous 4T1 tumors, by 3 h) was “significantly reduced”. The “vascular differences by anti-CD31 staining” value in data set [6] is “no major vascular differences”. In addition, the “FAK pY397 phosphorylation in MDA-MB-231 tumors” value in data set [7] was “significantly reduce”. Further, the “mice with high lung metastatic burden” value in the data set with 4T1 lung metastases was “no mice with a high metastatic burden”. In “Water solubility”, this compound gave a solubility greater than 20 mg/mL. Moreover, the adherent cell proliferation entry in [8] was “limited inhibitory effects on adherent cell proliferation”. Moreover, the cell motility result with cell motility is reported as “prevents cell motility in a dose-dependent fashion”. In addition, the “tumor size by caliper measurements versus control” value in data set [9] (0.5 mg/ml ad libitum, Day 13) is “tumor size was significantly different”; in [15], “control tumors were significantly larger”. Further, the “reduction of final tumor volume compared to vehicle control” value in data set [9] (150 mg/kg p.o. b.i.d., 16 days) is given as 3 fold. Moreover, in [9] (150 mg/kg p.o. b.i.d., Day 7), the “tumor volume compared to vehicle control” value is “significantly reduced tumor volume”. In addition, the figures for the “maximal PND-1186 in tumors” value in data set [10] (30 mg/kg single i.p.) and in data set [10] (100 mg/kg single i.p.) were 0.75 µg/g and 16.1 µg/g, respectively. Further, the “time to maximal PND-1186 in tumors” value in [10] (30 mg/kg single i.p.) and in data set [10] (100 mg/kg single i.p.) was no more than 1 h in each case. Moreover, the concentration at 7 days in data set [10] (Balb/c, mouse, tumor, oral, 0.5 mg/ml) was 522 ng/g; in “Pharmacokinetic” (Balb/c, mouse, oral, 0.5 mg/ml), 1.2 µM. The “toxicity or weight loss” value in data set [11] (0.5 mg/ml ad libitum administration) is “no signs of toxicity or weight loss; also recorded: without toxicity or weight loss”. In [11] (150 mg/kg p.o. b.i.d., 4T1 tumor-bearing Balb/c mice), the “effect on total body weight” value was “without affects on total body weight”. In addition, the Src activity entry with Src activity was “does not inhibit Src activity”. In addition, the “FAK pY397 phosphorylation in primary 4T1 tumors” value in data set [12] (setting [17]) is listed as “sufficient to inhibit”. Besides, the “tumor FAK pY397 phosphorylation at 12 h” value in data set [12] (30 mg/kg single i.p., subcutaneous 4T1 tumors, 12 h) is given as “not significantly inhibited”. The “accumulation of tumor cells in the lungs” value in data set [13] is “significantly inhibited the accumulation of tumor cells in the lungs”. Moreover, the “MDA-MB-231 apoptosis by annexin V binding” value in [14] is listed as “did not promote MDA-MB-231 apoptosis”. Moreover, the spleen size result in data set [16] (0.5 mg/ml ad libitum) is recorded as “of normal size”. In addition, in [16] (150 mg/kg p.o. b.i.d.), the spleen appearance result was “healthy and indistinguishable from non-treated, non-tumor bearing mice”. The “spleen weight, vehicle-treated over PND-1186-treated mice” value in data set [16] (150 mg/kg p.o. b.i.d.) was greater than 2 fold. Besides, the maximum concentration (Cmax) was 34.8 µM in the data set “Pharmacokinetic” (30 mg/kg i.p.) and 117 µM in the data set “Pharmacokinetic” (Balb/c, mouse, ip, 100 mg/kg, CMAX, 100 mg/kg i.p.). For the same compound, the bioavailability in “Pharmacokinetic” (Balb/c, mouse, ip, 30 mg/kg) worked out at 31.1%; in the data set “Pharmacokinetic” (Balb/c, mouse, ip, 100 mg/kg), 42.2%; in “Pharmacokinetic” (Balb/c, mouse, po, 150 mg/kg) it was 14.8%.
